Key:
[1] = Minimum cytotoxic concentration in primary rabbit kidney (PRK) cell cultures; format: functional, Oryctolagus cuniculus
[2] = test system: Vaccinia virus; assay: Minimum inhibitory concentration against vaccinia virus embryonic skin muscle cell cultures; format: functional; conditions: Orthopoxvirus vaccinia
[3] = test system: Vaccinia virus; assay: (§1) Minimum inhibitory concentration against vaccinia virus in primary rabbit kidney cell cultures of experiment 2; format: functional, Orthopoxvirus vaccinia
[4] = test system: Human alphaherpesvirus 2; assay: Minimum inhibitory concentration against Herpes simplex virus 2(G); format: functional
[5] = test system: P388; assay: Inhibitory effect on the proliferation of murine leukemia (P388) cells; format: functional; conditions: Mus musculus, read-out: ID50 (the source's name)
[6] = test system: Vaccinia virus; assay: Minimum cytotoxic concentration against vaccinia virus in primary rabbit kidney cell cultures; format: functional; conditions: Orthopoxvirus vaccinia
[7] = test system: Vaccinia virus; assay: Minimum inhibitory concentration against vaccinia virus in primary rabbit kidney cell cultures of experiment 1; format: functional; conditions: Orthopoxvirus vaccinia
[8] = test system: FM3A; assay: Inhibitory effect on the proliferation of murine mammary carcinoma (FM3A) cells; format: functional; conditions: Mus musculus, read-out: ID50 (the source's name)
[9] = test system: Vaccinia virus; assay: Minimum cytotoxic concentration against vaccinia virus embryonic skin muscle cell cultures; format: functional; conditions: Orthopoxvirus vaccinia
[10] = test system: Vaccinia virus; assay: Minimum inhibitory concentration against vaccinia virus in Vero cell cultures of experiment 1; format: functional; conditions: Orthopoxvirus vaccinia
[11] = test system: L1210; assay: Inhibitory effect on the proliferation of murine leukemia (L1210) cells; format: functional; conditions: Mus musculus, read-out: ID50 (the source's name)
[12] = test system: Vaccinia virus; assay: Minimum cytotoxic concentration against vaccinia virus in Vero cell cultures; format: functional; conditions: Orthopoxvirus vaccinia
[13] = test system: Raji; assay: Inhibitory effect on the proliferation of human B lymphoblast (Raji) cells; format: functional; conditions: read-out: ID50 (the source's name)
[14] = test system: Human alphaherpesvirus 1; assay: Minimum inhibitory concentration against Herpes simplex virus 1(KOS); format: functional
[15] = test system: Calf thymus DNA; assay: Relative binding constant to calf thymus DNA; format: nucleic-acid assay; conditions: Bos taurus
Outline: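 Ethidium displacement: Tris-EDTA buffer pH 8 with 1.3 μM ethidium bromide and calf thymus DNA (1.35 μM final); drug aliquots added, fluorescence read after a few minutes' equilibration (excitation 525 nm, emission 600 nm). Drug level giving 50% fluorescence decrease converted to relative binding constant taking ethidium binding constant as 10^7 M-1.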

[16] = Inhibitory effect on the proliferation of human T-lymphoblast (Molt/4F) cells; format: functional; conditions: read-out: ID50 (the source's name)
[17] = test system: Vaccinia virus; assay: Minimum inhibitory concentration against vaccinia virus in Vero cell cultures of experiment 2; format: functional; conditions: Orthopoxvirus vaccinia
[18] = test system: Vesicular stomatitis virus; assay: Minimum inhibitory concentration against Vesicular stomatitis virus; format: functional
[19] = test system: Vaccinia virus; assay: Minimum inhibitory concentration against Vaccinia virus; format: functional; conditions: Orthopoxvirus vaccinia
[20] = test system: Vaccinia virus; assay: Minimum cytotoxic concentration against vaccinia virus in HeLa cell cultures; format: functional; conditions: Orthopoxvirus vaccinia
[21] = test system: Vaccinia virus; assay: as §1; format: functional; conditions: Orthopoxvirus vaccinia
[22] = Inhibition of Moloney Murine Leukemia Associated Reverse Transcriptase; format: functional, Mus musculus
[23] = test system: Vaccinia virus; assay: Minimum inhibitory concentration against vaccinia virus in HeLa cell cultures; format: functional; conditions: Orthopoxvirus vaccinia
[24] = test system: Vaccinia virus; assay: Minimum cytotoxic concentration against vaccinia virus against embryonic skin muscle cell cultures; format: functional; conditions: Orthopoxvirus vaccinia
[25] = test system: Raji; assay: Inhibitory effect on the proliferation of human B lymphoblast (Raji ) cells; format: functional; conditions: read-out: ID50 (the source's name)
[26] = Inhibitory effect on the proliferation of human T-lymphoblast (Molt/4F ) cells; format: functional; conditions: read-out: ID50 (the source's name)
[27] = test system: FM3A; assay: Inhibitory effect on the proliferation of murine mammary carcinoma (FM3A ) cells; format: functional; conditions: Mus musculus, read-out: ID50 (the source's name)
[28] = test system: L1210; assay: Inhibitory effect on the proliferation of murine leukemia (L1210 ) cells; format: functional; conditions: Mus musculus, read-out: ID50 (the source's name)
[29] = test system: Vaccinia virus; assay: Minimum cytotoxic concentration against HeLa cell cultures; format: functional; conditions: Orthopoxvirus vaccinia
Outline: (§2)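 Host cell cultures (primary rabbit kidney, HeLa, Vero, or E6SM embryonic skin-muscle cells, as named) exposed to compound. Minimum cytotoxic concentration taken as the concentration required to cause a microscopically detectable alteration of normal cell morphology.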

[30] = test system: Vaccinia virus; assay: Minimum cytotoxic concentration against primary rabbit kidney cell cultures; format: functional; conditions: Orthopoxvirus vaccinia; outline: as §2
[31] = test system: Vaccinia virus; assay: Minimum cytotoxic concentration against embryonic skin muscle cell cultures; format: functional; conditions: Orthopoxvirus vaccinia; outline: as §2
[32] = test system: Vaccinia virus; assay: Minimum cytotoxic concentration against Vero cell cultures; format: functional; conditions: Orthopoxvirus vaccinia; outline: as §2
[33] = test system: P388; assay: Concentration which leads to inhibitory effect on the proliferation of murine leukemia (P388) cells; format: functional; conditions: Mus musculus, read-out: ID50 (the source's name)
Outline: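 Murine P388 leukaemia cells grown in Fischer's medium with 10% fetal calf serum. Compounds dissolved in water, or sonicated and given as a suspension if poorly soluble. Cells seeded at 1 × 10^5 per well and grown 72 h at 37 °C in humidified 5% CO2 with drug. Viability read by MTT formazan optical density at 570 nm (reference 630 nm).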

[34] = test system: PRK; assay: Compound was evaluated for the minimum cytotoxic concentration in primary rabbit kidney (PRK) cell cultures; format: functional; conditions: Oryctolagus cuniculus; outline: as §2
[35] = Orthopoxvirus vaccinia, read-out: MIC

SMILES | MCC [1] | MIC [2] | MIC [3, 35] | MIC [4] | IC50 [5] | MCC [6] | MIC [7] | MCC [9] | MIC [10] | MCC [12] | MIC [14] | Binding constant [15] | MIC [17] | MIC [18] | MIC [19] | MCC [20] | MIC [21] | ID50 [22] | IC50 [25] | IC50 [26] | also measured
Cl.Cl.Cn1cc(NC(=O)c2cc(NC(=O)Nc3cc(C(=O)Nc4cc(C(=O)NCCC(=N)N)n(C)c4)n(C)c3)cn2C)cc1C(=O)NCCC(=N)N | >40 µg/mL | 2 µg/mL | 20 µg/mL | 20 µg/mL | 8 µg/mL | 40 µg/mL | 7 µg/mL | 100 µg/mL | 20 µg/mL | > 40 µg/mL | > 10 µg/mL | 5.6e+07 M⁻¹ | 20 µg/mL | > 40 µg/mL | 7 µg/mL | > 40 µg/mL | 7 µg/mL | – | – | – | IC50 [8]: > 100 µg/mL; IC50 [11]: > 100 µg/mL; IC50 [13]: > 100 µg/mL; IC50 [16]: > 100 µg/mL
Cl.Cl.Cn1cc(NC(=O)c2cc(NC(=O)CCCCCCCCCC(=O)Nc3cc(C(=O)Nc4cc(C(=O)NCCC(=N)N)n(C)c4)n(C)c3)cn2C)cc1C(=O)NCCC(=N)N | >40 µg/mL | 0.2 µg/mL | – | 20 µg/mL | 18 µg/mL | > 40 µg/mL | 2 µg/mL | – | > 40 µg/mL | 100 µg/mL | > 10 µg/mL | 1.9e+07 M⁻¹ | – | > 40 µg/mL | 2 µg/mL | 100 µg/mL | – | 10.3 µg/mL | – | – | MIC [23]: 20 µg/mL; MCC [24]: > 40 µg/mL
Cl.Cl.Cn1cc(NC(=O)c2cc(NC(=O)CCCCCCCCCCC(=O)Nc3cc(C(=O)Nc4cc(C(=O)NCCC(=N)N)n(C)c4)n(C)c3)cn2C)cc1C(=O)NCCC(=N)N | >40 µg/mL | 0.2 µg/mL | – | 7 µg/mL | 4.8 µg/mL | > 40 µg/mL | 2 µg/mL | > 40 µg/mL | > 40 µg/mL | > 100 µg/mL | > 10 µg/mL | 2.2e+07 M⁻¹ | – | > 10 µg/mL | 2 µg/mL | > 40 µg/mL | – | 9.1 µg/mL | – | – | MIC [23]: 2 µg/mL
Cl.Cl.Cn1cc(NC(=O)c2cc(NC(=O)CCCCCCCC(=O)Nc3cc(C(=O)Nc4cc(C(=O)NCCC(=N)N)n(C)c4)n(C)c3)cn2C)cc1C(=O)NCCC(=N)N | >100 µg/mL | 0.7 µg/mL | 20 µg/mL | > 40 µg/mL | 0.75 µg/mL | > 100 µg/mL | 7 µg/mL | > 100 µg/mL | 40 µg/mL | > 200 µg/mL | > 40 µg/mL | 9e+06 M⁻¹ | 70 µg/mL | > 100 µg/mL | 0.2 µg/mL | > 200 µg/mL | 7 µg/mL | 34.2 µg/mL | 4.36 µg/mL | 3.3 µg/mL | IC50 [27]: 32 µg/mL; IC50 [28]: 10.8 µg/mL
Cl.Cl.Cn1cc(NC(=O)c2cc(NC(=O)CCCCCCCCC(=O)Nc3cc(C(=O)Nc4cc(C(=O)NCCC(=N)N)n(C)c4)n(C)c3)cn2C)cc1C(=O)NCCC(=N)N | >40 µg/mL | 0.2 µg/mL | 20 µg/mL | > 10 µg/mL | 0.98 µg/mL | > 40 µg/mL | 2 µg/mL | > 100 µg/mL | 20 µg/mL | > 40 µg/mL | > 10 µg/mL | 1.7e+07 M⁻¹ | > 40 µg/mL | > 10 µg/mL | 0.7 µg/mL | 100 µg/mL | 2 µg/mL | 20.9 µg/mL | 3.24 µg/mL | 2.97 µg/mL | IC50 [27]: 22.1 µg/mL; IC50 [28]: 4.21 µg/mL
Cl.Cl.Cn1cc(NC(=O)CCC(=O)Nc2cc(C(=O)NCCC(=N)N)n(C)c2)cc1C(=O)NCCC(=N)N | – | 70 µg/mL | 400 µg/mL | > 40 µg/mL | – | – | 300 µg/mL | – | > 400 µg/mL | – | > 100 µg/mL | – | > 400 µg/mL | > 100 µg/mL | 20 µg/mL | – | – | >400 µg/mL | > 100 µg/mL | > 100 µg/mL | MIC [3]: >400 µg/mL; MCC [29]: > 400 µg/mL; IC50 [27]: > 100 µg/mL; MCC [30]: > 400 µg/mL; MCC [31]: > 400 µg/mL; IC50 [28]: > 100 µg/mL; MCC [32]: > 400 µg/mL; IC50 [33]: > 20 µg/mL; MCC [34]: > 100 µg/mL

From ChEMBL document CHEMBL1124666, “Novel linked antiviral and antitumor agents related to netropsin and distamycin: synthesis and biological evaluation” (1989)
